ChEMBL document CHEMBL2331119 (Bioorg Med Chem Lett, 2013)
Active and inactive are the calls of the source. No cut-off for these calls is given here.

Assays:
[1] = molecular target: Sodium-dependent dopamine transporter (Homo sapiens, UniProt Q01959); test: Inhibition of [3H]dopamine uptake at human DAT expressed in COS7 cells after 3 mins by beta-counting; type: cell-based, COS-7
[2] = molecular target: Sodium-dependent noradrenaline transporter (Homo sapiens, UniProt P23975); test: Inhibition of [3H]dopamine uptake at human NET expressed in COS7 cells after 5 mins by beta-counting; type: cell-based, COS-7
Sodium-dependent noradrenaline transporter, sequence (P23975 whole entry, the tested form may be a part): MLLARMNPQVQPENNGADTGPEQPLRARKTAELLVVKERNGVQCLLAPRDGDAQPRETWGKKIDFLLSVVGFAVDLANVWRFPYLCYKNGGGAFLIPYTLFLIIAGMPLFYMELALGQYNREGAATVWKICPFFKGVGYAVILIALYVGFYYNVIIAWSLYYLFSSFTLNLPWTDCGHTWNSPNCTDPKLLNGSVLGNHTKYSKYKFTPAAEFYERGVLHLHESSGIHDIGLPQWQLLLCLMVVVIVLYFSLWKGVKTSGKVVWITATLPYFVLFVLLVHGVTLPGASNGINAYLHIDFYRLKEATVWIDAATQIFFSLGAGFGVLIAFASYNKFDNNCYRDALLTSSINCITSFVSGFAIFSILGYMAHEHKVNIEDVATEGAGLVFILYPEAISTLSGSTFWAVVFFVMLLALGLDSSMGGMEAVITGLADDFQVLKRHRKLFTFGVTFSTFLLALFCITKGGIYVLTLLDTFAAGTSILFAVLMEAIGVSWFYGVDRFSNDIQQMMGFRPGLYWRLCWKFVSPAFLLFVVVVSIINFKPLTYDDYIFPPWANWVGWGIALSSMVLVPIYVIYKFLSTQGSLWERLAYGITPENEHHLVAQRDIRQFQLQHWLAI

[3] = molecular target: T1, Sodium-dependent serotonin transporter (Homo sapiens, UniProt P31645); test: Binding affinity to EGFP fused human SERT expressed in HEK293 cells after 1 hr by confocal microscopy; type: cell-based
Outline: (§1)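 Live HEK293 cells stably expressing EGFP-hSERT were incubated 1 h at 37°C with 20 nM rhodamine-labeled ligand. […] Confocal microscopy scored red-channel fluorescence at the cell surface against EGFP (green) distribution. Images are representative of more than 3 individual experiments.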
Target sequence in this assay (P31645 whole entry, looked up, the tested form may be a part): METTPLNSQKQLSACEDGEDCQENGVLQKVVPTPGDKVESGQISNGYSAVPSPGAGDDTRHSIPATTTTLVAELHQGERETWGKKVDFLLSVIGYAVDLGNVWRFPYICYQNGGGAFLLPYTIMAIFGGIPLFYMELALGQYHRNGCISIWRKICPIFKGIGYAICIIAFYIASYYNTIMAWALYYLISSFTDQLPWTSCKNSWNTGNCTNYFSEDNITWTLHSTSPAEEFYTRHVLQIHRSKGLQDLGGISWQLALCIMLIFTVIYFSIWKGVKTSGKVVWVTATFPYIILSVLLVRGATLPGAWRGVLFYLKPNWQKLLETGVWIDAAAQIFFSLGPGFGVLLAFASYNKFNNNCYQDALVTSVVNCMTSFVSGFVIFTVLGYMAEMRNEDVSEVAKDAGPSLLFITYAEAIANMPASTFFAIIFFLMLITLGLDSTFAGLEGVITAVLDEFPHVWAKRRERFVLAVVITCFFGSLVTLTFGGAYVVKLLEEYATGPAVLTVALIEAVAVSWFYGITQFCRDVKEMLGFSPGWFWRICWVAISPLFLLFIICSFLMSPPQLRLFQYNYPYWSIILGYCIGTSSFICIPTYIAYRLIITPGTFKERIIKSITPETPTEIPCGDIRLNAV

[4] = molecular target: T1, Sodium-dependent serotonin transporter; test: Binding affinity to EGFP fused human SERT expressed in HEK293 cells after 1 hr by confocal microscopy in presence of paroxetine; type: cell-based; outline: as §1
Target sequence in this assay (P31645 whole entry, looked up, the tested form may be a part): as above

COS-7 [5] = test: Ratio of Ki for human NET expressed in COS7 cells to Ki for human SERT expressed in COS7 cells; type: cell-based
[6] = molecular target: T1, Sodium-dependent serotonin transporter; test: Binding affinity to EGFP fused human SERT expressed in HEK293 cells after 1 hr by confocal microscopy in presence of S-citalopram; type: cell-based; outline: as §1
Target sequence in this assay (P31645 whole entry, looked up, the tested form may be a part): as above

[7] = molecular target: T1, Sodium-dependent serotonin transporter; type: cell-based, COS-7
Target sequence in this assay (P31645 whole entry, the tested form may be a part): as the sequence (P31645 whole entry, looked up, the tested form may be a part) above

COS-7 [8] = test: Ratio of Ki for human DAT expressed in COS7 cells to Ki for human SERT expressed in COS7 cells; type: cell-based
[9] = molecular target: T1, Sodium-dependent serotonin transporter; test: Binding affinity to EGFP fused human SERT expressed in HEK293 cells after 1 hr by confocal microscopy in presence of 5-HT; type: cell-based; outline: as §1
Target sequence in this assay (P31645 whole entry, looked up, the tested form may be a part): as above

Sodium-dependent dopamine transporter, sequence (Q01959 whole entry): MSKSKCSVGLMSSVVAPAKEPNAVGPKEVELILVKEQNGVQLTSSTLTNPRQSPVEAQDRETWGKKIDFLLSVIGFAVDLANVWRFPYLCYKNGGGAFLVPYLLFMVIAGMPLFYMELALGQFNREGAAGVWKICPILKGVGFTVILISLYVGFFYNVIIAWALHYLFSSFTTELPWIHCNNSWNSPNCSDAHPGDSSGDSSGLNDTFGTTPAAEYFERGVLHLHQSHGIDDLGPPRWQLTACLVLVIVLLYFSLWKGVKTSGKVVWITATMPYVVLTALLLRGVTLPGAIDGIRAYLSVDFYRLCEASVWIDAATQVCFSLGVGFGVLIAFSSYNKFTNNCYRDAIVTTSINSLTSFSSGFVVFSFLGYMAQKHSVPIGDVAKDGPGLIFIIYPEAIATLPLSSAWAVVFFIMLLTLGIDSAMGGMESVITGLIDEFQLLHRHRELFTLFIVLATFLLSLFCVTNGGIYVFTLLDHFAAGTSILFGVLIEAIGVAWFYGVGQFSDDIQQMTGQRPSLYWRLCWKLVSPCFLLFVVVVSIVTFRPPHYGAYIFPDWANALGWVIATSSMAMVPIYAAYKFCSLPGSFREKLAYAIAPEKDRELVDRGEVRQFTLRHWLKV

Row | SMILES | Ki [1] [nM] | Ki [2] [nM] | Activity [3] | Activity [4] | Ratio Ki (COS-7 [5]) | Activity [6] | Ki [7] [nM] | Ratio Ki (COS-7 [8]) | Activity [9]
1 | CCN(CC)c1ccc2c(-c3ccc(S(=O)(=O)NCCCCCC(=O)NCCC(=O)Nc4cccc(-c5ccc6c(c5)COC6(CCCN(C)C)c5ccc(F)cc5)c4)cc3S(=O)(=O)[O-])c3ccc(=[N+](CC)CC)cc-3oc2c1 (stereo not drawn) | 10900 | 11800 | Active | inactive | 50 | inactive | 225 | 50 | inactive
2 | CN(C)CCCC1(c2ccc(F)cc2)OCc2cc(-c3cccc(N)c3)ccc21 (stereo not drawn) |  |  |  |  |  |  | 390 |  | 
3 | CCN(CC)c1ccc2c(-c3ccc(S(=O)(=O)NCCCCCC(=O)NCCN4[C@@H]5CC[C@@H]4[C@@H](C(=O)OC)[C@@H](c4ccc(Cl)c(Cl)c4)C5)cc3S(=O)(=O)[O-])c3ccc(=[N+](CC)CC)cc-3oc2c1 | 62 | 194 |  |  |  |  | 392 |  | 
